Reference: ChEMBL document CHEMBL2146382, “Cytotoxic and antineoplastic activity of timosaponin A-III for human colon cancer cells” (J Nat Prod, 2011)
Calls of active or inactive are those of the source. The calls are words filed in the database; no cut-off is given here.

Legend:
[1] = tested on: HCT-15; experiment: Antineoplastic activity against human HCT15 cells xenografted in nude BALB/c mouse assessed as tumor growth inhibition at 2 to 5 mg/kg, ip 3 times a week for 4 weeks; type: functional, organism-based
Summary of the method: (§1)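 HCT-15 cells (2 × 10^6 in 200 μL medium) implanted subcutaneously in flanks of BALB/c-nu (nu/nu) mice; dosing began at ca. 80 mm3 tumours; groups of five, randomized. 2 or 5 mg/kg given ip three times weekly in ethanol–cremophor–H2O (0.5:0.5:99), vehicle controls; caliper volume (3.14·L·W·H/6) three times weekly for 30 days; Ki-67 immunohistochemistry on tumour sections (1:250, 4 °C overnight, DAB, hematoxylin counterstain).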

[2] = tested on: HCT-15; experiment: Induction of apoptosis in human HCT15 cells assessed as suppression of Bcl2 expression at 5 to 20 uM after 24 hrs by Western blot analysis; type: functional, cell-based
Summary of the method: (§2)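 HCT-15 cells (RPMI, 10% heat-inactivated FBS, antibiotics-antimycotics, 37 C, 5% CO2) exposed to compound. Cells lysed, protein measured by BCA, 30-50 μg per lane resolved on 10% SDS-PAGE and electroblotted to PVDF. Membranes blocked 1 h in 5% nonfat milk/PBST, probed with primary antibodies overnight at 4 C, then HRP anti-mouse IgG 1:1500 for 3 h at room temperature. Detection by ECL; β-actin antibody available.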

[3] = tested on: HCT-15; experiment: Cell cycle arrest at […] phase in human HCT15 cells assessed as cyclin A down regulation at 5 to 20 uM after 12 to 24 hrs by Western blot analysis; type: functional, cell-based
Summary of the method: (§3)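 HCT-15 cells in RPMI/10% FBS exposed to test compound at various concentrations; lysates quantified by BCA, 30–50 μg protein run on 10% SDS-PAGE, transferred to PVDF, blocked 1 h in 5% milk/PBST, primary antibodies overnight at 4 °C, HRP anti-mouse IgG 1:1500 for 3 h at room temperature, ECL detection.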

[4] = tested on: HCT-15; experiment: Induction of apoptosis in human HCT15 cells assessed as change in Bax expression at 5 to 20 uM after 24 hrs by Western blot analysis; type: functional, cell-based; summary of the method: as §3
[5] = tested on: HCT-15; experiment: Cytotoxicity against human HCT15 cells assessed as morphological changes with distinct rounded shapes and detachment at 5 to 20 uM by phase-contrast microscopy; type: functional, cell-based; settings: TDE = time-dependent effect
Summary of the method: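 HCT-15 cells treated with 0–20 μM for 12 and 24 h, vehicle-treated controls; morphology examined and photographed under phase-contrast microscope.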

[6] = tested on: HCT-15; experiment: Induction of apoptosis in human HCT15 cells assessed as suppression of Bcl-xL expression at 5 to 20 uM after 24 hrs by Western blot analysis; type: functional, cell-based; summary of the method: as §2
[7] = tested on: HCT-15; experiment: Antineoplastic activity against human HCT15 cells xenografted in nude BALB/c mouse assessed as inhibition of rate of tumor size at 5 mg/kg, ip 3 times a week for 4 weeks relative to control; type: functional; settings: HCT-15, ip, 672 h, route intraperitoneal; summary of the method: as §1
[8] = tested on: HCT-15; experiment: Cell cycle arrest in human HCT15 cells assessed as accumulation at G0/G1 phase at 5 uM after 12 hrs using propidium-iodide staining by flow-cytometry (reference value: 44.4 %); type: functional
[9] = tested on: HCT-15; experiment: Induction of apoptosis in human HCT15 cells assessed as suppression of procaspase-3 expression at 5 to 20 uM after 12 to 24 hrs by Western blot analysis; type: functional, cell-based; summary of the method: as §2
[10] = tested on: HCT-15; experiment: Antineoplastic activity against human HCT15 cells xenografted nude in BALB/c mouse assessed as inhibition of rate of tumor size at 2 mg/kg, ip 3 times a week for 4 weeks relative to control; type: functional; settings: HCT-15, ip, 672 h, route intraperitoneal; summary of the method: as §1
[11] = tested on: HCT-15; experiment: Cell cycle arrest in human HCT15 cells assessed as accumulation at sub-G1 phase at 10 uM after 24 hrs using propidium-iodide staining by flow-cytometry (reference value: 6.5 %); type: functional
[12] = tested on: HCT-15; experiment: Induction of apoptosis in human HCT15 cells assessed as suppression of procaspase-9 expression at 5 to 20 uM after 12 to 24 hrs by Western blot analysis; type: functional, cell-based; summary of the method: as §2
[13] = tested on: HCT-15; experiment: Induction of apoptosis in human HCT15 cells assessed as increase in caspase-9 expression at 5 to 20 uM by Western blot analysis; type: functional, cell-based; summary of the method: as §2
[14] = tested on: HCT-15; experiment: Induction of apoptosis in human HCT15 cells assessed as DNA fragmentation at 5 to 20 uM after 24 hrs by agarose-gel electrophoresis; type: functional, cell-based
Summary of the method: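 HCT-15 cells seeded 1 × 10^6 per 100 mm dish, after 24 h given fresh medium with compound (0–20 μM) for 24 h; lysed in 50 mM Tris-HCl pH 7.5/20 mM EDTA/1% NP-40, RNase A then proteinase K digestion, ethanol/ammonium acetate precipitation; 4 μg DNA on 2% agarose, SYBR Gold stain.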

[15] = tested on: HCT-15; experiment: Induction of apoptosis in human HCT15 cells assessed as increase in caspase-8 expression at 5 to 20 uM by Western blot analysis; type: functional, cell-based; summary of the method: as §2
[16] = tested on: HCT-15; experiment: Cell cycle arrest at M phase in human HCT15 cells assessed as decrease in cyclin B1 level at 5 to 20 uM after 12 to 24 hrs by Western blot analysis; type: functional, cell-based; summary of the method: as §3
[17] = tested on: HCT-15; experiment: Antineoplastic activity against human HCT15 cells xenografted in nude BALB/c mouse assessed as inhibition of Ki-67 expression at 2 mg/kg, ip 3 times a week for 4 weeks by immunohistochemical analysis; type: functional, organism-based; design: dose 2 mg/kg; summary of the method: as §1
[18] = tested on: HCT-15; experiment: Cell cycle arrest in human HCT15 cells assessed as accumulation at S phase at 10 uM after 24 hrs using propidium-iodide staining by flow-cytometry (reference value: 34.1 %); type: functional
[19] = tested on: HCT-15; experiment: Cell cycle arrest in human HCT15 cells assessed as accumulation at G0/G1 phase at 10 uM after 12 hrs using propidium-iodide staining by flow-cytometry (reference value: 44.4 %); type: functional
[20] = tested on: HCT-15; experiment: Cell cycle arrest in human HCT15 cells up to 10 uM after 12 hrs by propidium-iodide staining by flow-cytometry; type: functional, cell-based
[21] = tested on: HCT-15; experiment: Cell cycle arrest in human HCT15 cells assessed as increase in cyclin D1 expression up to 10 uM after 12 to 24 hrs by Western blot analysis; type: functional, cell-based; summary of the method: as §3
[22] = tested on: HCT-15; experiment: Cell cycle arrest in human HCT15 cells assessed as change in PCNA level at 5 to 20 uM after 12 to 24 hrs by Western blot analysis
[23] = tested on: HCT-15; experiment: Induction of apoptosis in human HCT15 cells assessed as suppression of procaspase-8 expression at 5 to 20 uM after 12 to 24 hrs by Western blot analysis; type: functional, cell-based; summary of the method: as §2
[24] = tested on: HCT-15; experiment: Cell cycle arrest in human HCT15 cells assessed as accumulation at G2/M phase at 5 uM after 12 hrs using propidium-iodide staining by flow-cytometry (reference value: 15.7 %); type: functional
[25] = tested on: HCT-15; experiment: Cell cycle arrest in human HCT15 cells assessed as accumulation at G2/M phase at 5 uM after 24 hrs using propidium-iodide staining by flow-cytometry (reference value: 22.4 %); type: functional

With `C[C@H]1CC[C@@]2(OC1)O[C@H]1C[C@H]3[C@@H]4CC[C@@H]5C[C@@H](O[C@@H]6O[C@H](CO)[C@H](O)[C@H](O)[C@H]6O[C@@H]6O[C@H](CO)[C@@H](O)[C@H](O)[C@H]6O)CC[C@]5(C)[C@H]4CC[C@]3(C)[C@H]1[C@@H]2C` [TIMOSAPONIN AIII] the TGI [1] was “Active”, the Activity [2] was “Active” and the Activity [3] was “Active”. For the same molecule, the Activity [4] was “inactive”, the Activity [5] was “tde” and the Activity [6] was “Active”. The inhibition in vivo at 5 mg/kg [7] was 37.3%, the Activity [8] was 52.2% and the Activity [9] was “Active”. The inhibition in vivo at 2 mg/kg [10] was 8.3%, the Activity [11] was 6.4% and the Activity [12] was “Active”. The Activity [13] was “Active”, the Activity [14] was “Active” and the Activity [15] was “Active”. For the same molecule, the Activity [16] was “Active”, the Activity [17] was “Active” and the Activity [18] was 15.3%. The Activity [19] was 43.2%, the Activity [20] was “Active” and the Activity [21] was “Active”. The Activity [22] was “inactive”, the Activity [23] was “Active” and the Activity [24] was 20.5%. It also gave an Activity [25] of 19.4%.
